These results are taken from ChEMBL document CHEMBL1154423, “Activity of colistin against heteroresistant Acinetobacter baumannii and emergence of resistance in an in vitro pharmacokinetic/pharmacodynamic model” (Antimicrob Agents Chemother, 2007).

Data set [1] in a line: Cmax in in vitro PK/PD model at loading dose of 0.90 mg and maintenance dose of 0.89 mg dosed at 24 hrs intervals. Format: ADME, organism-based. Also on record: dose 0.9 mg.
Data set [2] in a line: Cmax in in vitro PK/PD model at loading dose of 0.30 mg and maintenance dose of 0.23 mg dosed at 8 hrs intervals. Format: ADME, organism-based. Also on record: dose 0.3 mg.
Data set [3] is described as follows: Cmax in in vitro PK/PD model at loading dose of 0.45 mg and maintenance dose of 0.39 mg dosed at 12 hrs intervals. It counts as ADME, organism-based. Also on record: dose 0.45 mg.
Data set [4] deals with Acinetobacter baumannii. The experiment in a line: Antibacterial activity against Acinetobacter baumannii isolate 6 assessed as AUBC (0 to 72 hrs) normalized to log10CFU/ml in in vitro PK/PD model at loading dose of 0.45 mg and maintenance dose of 0.39 mg dosed at 12 hrs intervals. Format: functional, organism-based. In short, it runs like this: (§1)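 One-compartment in vitro PK/PD model at 37°C. Cation-adjusted Mueller-Hinton broth was pumped from a reservoir into the central compartment, with an early-log-phase inoculum of about 10^6 CFU/ml. Colistin sulfate simulated human colistin PK. Intermittent regimens were dosed into the central compartment; for the continuous regimen, colistin was spiked into the reservoir broth. Viable counts were by spiral plating over 0–72 h, AUBC0-72 normalized to log10 CFU/ml at t=0, n=3.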

Data set [5] has as its system Acinetobacter baumannii. The experiment in a line: Antimicrobial activity against gentamicin and ciprofloxacin resistant Acinetobacter baumannii ATCC 19606. It counts as functional, organism-based.
Data set [6] concerns Acinetobacter baumannii. The experiment in a line: Antibacterial activity against Acinetobacter baumannii ATCC 19606 assessed as AUBC (0 to 72 hrs) normalized to log10CFU/ml in in vitro PK/PD model at loading dose of 0.30 mg and maintenance dose of 0.23 mg dosed at 8 hrs intervals. Format: functional, organism-based. Put shortly:
as §1

Data set [7] concerns Acinetobacter baumannii. The experiment in a line: Antibacterial activity against Acinetobacter baumannii ATCC 19606 assessed as AUBC (0 to 72 hrs) normalized to log10CFU/ml in in vitro PK/PD model at loading dose of 0.90 mg and maintenance dose of 0.89 mg dosed at 24 hrs intervals. It counts as functional, organism-based. Put shortly:
as §1

Data set [8] deals with Acinetobacter baumannii. The experiment in a line: Antibacterial activity against Acinetobacter baumannii isolate 6 assessed as AUBC (0 to 72 hrs) normalized to log10CFU/ml in in vitro PK/PD model at loading dose of 0.30 mg and maintenance dose of 0.23 mg dosed at 8 hrs intervals. Format: functional, organism-based. In short, it runs like this: as §1
The test system of data set [9] is Acinetobacter baumannii. The experiment in a line: Antibacterial activity against Acinetobacter baumannii isolate 6 assessed as AUBC (0 to 72 hrs) normalized to log10CFU/ml in in vitro PK/PD model at continuous maintenance dose of 4.5 ug/ml. Format: functional, organism-based. In short, it runs like this: as §1
Data set [10] concerns Acinetobacter baumannii. The experiment in a line: Antibacterial activity against Acinetobacter baumannii ATCC 19606 assessed as AUBC (0 to 72 hrs) normalized to log10CFU/ml in in vitro PK/PD model at continuous maintenance dose of 4.5 ug/ml. Format: functional, organism-based. Put shortly:
as §1

Data set [11] relates to Acinetobacter baumannii. The experiment in a line: Antibacterial activity against Acinetobacter baumannii ATCC 19606 assessed as AUBC (0 to 72 hrs) normalized to log10CFU/ml in in vitro PK/PD model at loading dose of 0.45 mg and maintenance dose of 0.39 mg dosed at 12 hrs intervals. Format: functional, organism-based. In short, it runs like this:
as §1

In data set [12] the test system is Acinetobacter baumannii. The experiment in a line: Antimicrobial activity against Ceftazidime resistant Acinetobacter baumannii isolate 6. Format: functional, organism-based.
For data set [13], the system named is Acinetobacter baumannii. The experiment in a line: Antibacterial activity against Acinetobacter baumannii isolate 6 assessed as AUBC (0 to 72 hrs) normalized to log10CFU/ml in in vitro PK/PD model at loading dose of 0.90 mg and maintenance dose of 0.89 mg dosed at 24 hrs intervals. It counts as functional, organism-based. Put shortly: as §1

What is called Cmax is the peak of the concentration-time curve. Turning to COLISTIN [listing 1 of 2 here], the Cmax worked out at 9 µg/mL in data set [1], 3 µg/mL in data set [2] and 4.5 µg/mL in data set [3].
The MIC is the lowest concentration that inhibits growth of the organism. Turning to COLISTIN [listing 2 of 2 here], the AUBC in data set [4] was found to be 64.9 log10CFU/ml; in data set [6], 68.5 log10CFU/ml; in data set [7], 67 log10CFU/ml; in data set [8], 68 log10CFU/ml; in data set [9], 65.6 log10CFU/ml; in data set [10] it was 72.7 log10CFU/ml. The values for the AUBC in data set [11] and in [13] were 68.5 log10CFU/ml and 58.5 log10CFU/ml, respectively. The MIC in data set [5] and in [12] was 1 µg/mL throughout.
